According to ChEMBL document CHEMBL2331196, “Solvent Selection for Insoluble Ligands, a Challenge for Biological Assay Development: A TNF-α/SPD304 Study” (ACS Med Chem Lett, 2013):
Values after ≈ are worked out from the molar mass of the structure shown.

How the values were obtained:
Assay type in all cases: physicochemical
[1] = Solubility of the compound in 10 % PEG3350 by UV/visible spectroscopy
How it was run: (§1)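 The compound was diluted from a 10 mM aqueous stock of its HCl salt into 10 mM citrate-phosphate buffer, pH 6.5, containing the organic solvent at the stated % (v/v). Samples were centrifuged, and soluble material was read by UV absorbance at 252 nm. The pellet was resuspended in pure solvent and read as a check. Values are the mean of four independent measurements.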

[2] = Solubility of the compound in 5 % glycerol by UV/visible spectroscopy; how it was run: as §1
[3] = Solubility of the compound in 5 % DMSO by UV/visible spectroscopy; how it was run: as §1
[4] = Solubility of the compound in 2.5 % MeOH by UV/visible spectroscopy; how it was run: as §1
[5] = Solubility of the compound in citrate-phosphate buffer at pH 6.5
How it was run: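 The compound was diluted from a 10 mM aqueous stock (pH about 1) into 10 mM citrate-phosphate buffer, pH 6.5, with no organic cosolvent. After centrifugation, soluble material was quantified by UV absorbance at 252 nm. The resuspended precipitate was also measured. Values are the mean of four independent measurements.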

[6] = Solubility of the compound in 10 % glycerol by UV/visible spectroscopy; how it was run: as §1
[7] = Solubility of the compound in 2.5 % DMSO by UV/visible spectroscopy; how it was run: as §1
[8] = Solubility of the compound in 5 % DMF by UV/visible spectroscopy; how it was run: as §1
[9] = Solubility of the compound in 5 % PEG5000 by UV/visible spectroscopy; how it was run: as §1
[10] = Solubility of the compound in 5 % PEG3350 by UV/visible spectroscopy; how it was run: as §1
[11] = Solubility of the compound in 2.5 % PEG5000 by UV/visible spectroscopy; how it was run: as §1
[12] = Solubility of the compound in 2.5 % DMF by UV/visible spectroscopy; how it was run: as §1
[13] = Solubility of the compound in 2.5 % glycerol by UV/visible spectroscopy; how it was run: as §1
[14] = Solubility of the compound in 10 % DMSO by UV/visible spectroscopy; how it was run: as §1
[15] = Solubility of the compound in 5 % MeOH by UV/visible spectroscopy; how it was run: as §1
[16] = Solubility of the compound in 10 % PEG5000 by UV/visible spectroscopy; how it was run: as §1
[17] = Solubility of the compound in 10 % DMF by UV/visible spectroscopy; how it was run: as §1
[18] = Solubility of the compound in 10 % MeOH by UV/visible spectroscopy; how it was run: as §1

- solubility [1]: 96 µM (≈ 52.6 µg/mL)
- solubility [2]: 19 µM (≈ 10.4 µg/mL)
- solubility [3]: 52 µM (≈ 28.5 µg/mL)
- solubility [4]: 37 µM (≈ 20.3 µg/mL)
- solubility [5]: 10 µM (≈ 5.48 µg/mL)
- solubility [6]: 28 µM (≈ 15.3 µg/mL)
- solubility [7]: 33 µM (≈ 18.1 µg/mL)
- solubility [8]: 58 µM (≈ 31.8 µg/mL)
- solubility [9]: 97 µM (≈ 53.1 µg/mL)
- solubility [10]: 84 µM (≈ 46 µg/mL)
- solubility [11]: 90 µM (≈ 49.3 µg/mL)
- solubility [12]: 35 µM (≈ 19.2 µg/mL)
- solubility [13]: 15 µM (≈ 8.21 µg/mL)
- solubility [14]: 79 µM (≈ 43.3 µg/mL)
- solubility [15]: 58 µM (≈ 31.8 µg/mL)
- solubility [16]: > 100 µM
- solubility [17]: 82 µM (≈ 44.9 µg/mL)
- solubility [18]: 83 µM (≈ 45.5 µg/mL)
SMILES: Cc1cc2occ(CN(C)CCN(C)Cc3cn(-c4cccc(C(F)(F)F)c4)c4ccccc34)c(=O)c2cc1C
